In the library only some 4.8% were active in any assay of this set; here they are far more common.
NF-kB expr up: compounds increasing NF-kB expression in human neuronal cells | fold change at 12.5 µM | actives 1.6% (n = 190,000) | AID 1239 | NF-kB reporter expression; hits give high values; in the data active means fold change above about 3.3
APP 5UTR inh: APP translation inhibition; SH-SY5Y APP 5'UTR-luciferase reporter, luminescence; inhibition, % at 2 µM; actives 0.82% (n = 190,000);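 active means inhibition above a set limit, derived from the sample mean plus 3 SD, cut at about 45% in these data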
FLuc stim CS: affects firefly luciferase, flagging false hits in luciferase stimulation screens | AID 1027 | 200,000 tested, under 10 active | ATPlite luciferase biochemical, luminescence, 10 min; 0 = ATP-free wells, 1 = DMSO control | P08659 | activation factor at 10 µM;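 active means luciferase activation factor, scaled between plate controls, of at least 2 with compound at 10 µM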
Target sequence (P08659 whole entry, looked up): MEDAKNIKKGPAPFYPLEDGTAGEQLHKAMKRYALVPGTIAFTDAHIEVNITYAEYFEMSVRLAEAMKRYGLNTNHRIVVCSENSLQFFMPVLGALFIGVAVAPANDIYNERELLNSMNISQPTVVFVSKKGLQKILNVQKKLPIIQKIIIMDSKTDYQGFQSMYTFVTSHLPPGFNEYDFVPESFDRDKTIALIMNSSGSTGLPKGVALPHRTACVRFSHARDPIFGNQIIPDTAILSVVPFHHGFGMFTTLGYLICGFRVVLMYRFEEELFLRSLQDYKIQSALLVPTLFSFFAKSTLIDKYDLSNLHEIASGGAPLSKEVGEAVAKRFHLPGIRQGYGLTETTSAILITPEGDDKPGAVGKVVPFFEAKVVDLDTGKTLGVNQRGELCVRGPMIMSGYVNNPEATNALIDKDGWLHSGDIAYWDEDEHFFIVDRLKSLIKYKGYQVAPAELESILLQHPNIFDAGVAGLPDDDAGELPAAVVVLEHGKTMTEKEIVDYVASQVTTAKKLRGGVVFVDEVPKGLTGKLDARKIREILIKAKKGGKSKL
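Material: Luciferase/luciferin reagent mix; Doses: test compounds dosed from 2 mM stocks in 100% DMSO; Schedule: 10 min incubation after luciferase reagent addition, room temperature; Measured by: luminescence from luciferase reaction; Read-out: luminescence gain marking luciferase activators.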
APP 5'UTR act: APP 5'UTR luciferase reporter activation | SH-SY5Y APP 5'UTR luciferase reporter, luminescence; zero percent = DMSO vehicle wells | actives 1% (n = 190,000) | activation, % at 2 µM | AID 1276;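 active means activation above a set limit, based on mean plus 3 SD of controls, cut at about 140% in these data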
FLuc inhib CS: Photinus pyralis luciferase inhibition counter-screen | P08659 | ATPLite firefly luciferase biochemical luminescence, 10 min | inhibition, % at 10 µM | actives 1.5% (n = 200,000);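 active means inhibition above about 50% when tested at 10 µM, limit read from the data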
STAT1 activator: activators of IFN-gamma induced STAT1 signaling; NIH 3T3 STAT1-luciferase reporter, luminescence; 100% = IFN-gamma alone, no compound; activation (% of control), % at 5.5 µM; actives 2.6% (n = 200,000); AID 932;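 active means activation above the screen-wide mean activation plus 3 SD, cut at about 130% in these data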;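 further: raw ratio to IFN-gamma control signal so 100% means no change and 0% no light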
Numbers without * were called inactive; . = no result given.

SMILES | NF-kB expr up | APP 5UTR inh | FLuc stim CS | APP 5'UTR act | FLuc inhib CS | STAT1 activator
CCCCCCCc1ccc(-c2ccc(O)cc2)nc1 | 1.1 | -27 | 0.8 | 27 | 23 | 107
Cc1cc(C(=O)NNC(=S)NCC(C)C)cs1 | 1.2 | -15 | 1.1 | 15 | -9 | 94
CS(=O)(=O)N1CCN(c2ccc(NC(=S)NC(=O)c3cccs3)cc2)CC1 | 1.2 | -14 | 1 | 14 | 4 | 100
O=C(Nc1ccccc1-c1nc2ccccc2s1)c1ccco1 | 1.3 | -13 | 1 | 13 | -5 | 100
O=C(c1ccc(F)cc1Cl)N(c1ccccn1)C1CCCCC1 | 1.1 | -2 | 1.1 | 2 | -5 | 90
CC(=O)c1ccc(Nc2nc(=O)c3cccnc3s2)cc1 | 3.9* | 4 | 1 | -4 | 2 | 136*
CCOc1ccc(NC(=O)C2CC(C)=C(C)CC2C(=O)O)cc1 (stereo not given) | 1.1 | -4 | 1 | 4 | -5 | 96
COc1cccc(OCc2cc(/C=N/NC(=O)c3ccn[nH]3)ccc2OC)c1 | 0.98 | 1 | 1 | -1 | 3 | 110
C=COC(=O)CSc1nc(-c2cccs2)ccc1C#N | 1.9 | -90 | 1 | 90 | -3 | 136*
Cc1cc2nccc(-c3ccccn3)n2n1 | 1.2 | -5 | 1 | 5 | -3 | 106
O=C(Cc1cccs1)Nc1ccc(-c2nc3ccccc3[nH]2)cc1 | 2.7 | -152 | 0.5 | 152* | 47 | 145*
COc1ccc(Oc2cc(C(F)(F)F)cnc2C(N)=O)cc1 | 0.9 | . | 1.1 | . | -7 | 100
CCC(=O)Nc1cc(C(=O)OCC(=O)c2ccccc2Cl)ccc1C | 2.2 | -24 | 0.7 | 24 | 30 | 125
COc1cc(/C=N/N2C(=O)C3C4C=CC(CC4)C3C2=O)ccc1O (stereo not given) | 1.1 | -2 | 0.9 | 2 | 14 | 127
CCC(=O)N(CC)c1nc(-c2ccc(OC)cc2)cs1 | 2.4 | -77 | 1 | 77 | 3 | 143*
Cc1ccc(CSc2nc3ccncc3[nH]2)cc1 | 5.2* | -148 | 0 | 148* | 98* | 35
CSc1ccc(/C=N/NC(=O)c2ccc(O)cc2)cc1 | 2.3 | -46 | 0.3 | 46 | 71* | 126
O=C(Nc1ccc(Cl)cc1)c1ccc2nsnc2c1 | 3.3* | -94 | 0.8 | 95 | 16 | 150*
Cc1nc(SCC(=O)N2CCc3ccccc32)n[nH]1 | 2.1 | 1 | 1 | -1 | -2 | 104
O=[N+]([O-])c1ccc(Cl)c(/C=N/n2c(-c3cccnc3)n[nH]c2=S)c1 | 1.3 | 8 | 0.9 | -8 | 8 | 96
Cc1ccc(-c2nc(C=Nc3ccc(O)cc3)c(O)o2)cc1 | 2.3 | 66* | 0.8 | -67 | 20 | 108
COc1cccc(C(=O)N/N=C(/c2ccccc2)c2ccccn2)c1 | 1.5 | 15 | 0.9 | -15 | 14 | 104
CN(C)C(=O)c1c(NC(=O)c2ccco2)sc2c1CCCCC2 | 0.74 | -25 | 1 | 25 | 0 | 100
CCOC(=O)c1cc2cc3ccccc3cc2[nH]1 | 3.4* | -118 | 0.9 | 118 | 6 | 136*
Cc1ccc(-c2cn3cccnc3n2)cc1 | 2.1 | -48 | 0.3 | 48 | 66* | 125
SMILES | NF-kB expr up | APP 5UTR inh | FLuc stim CS | APP 5'UTR act | FLuc inhib CS | STAT1 activator
Cc1cccn2c(=O)c3cc(C#N)c(=N)n(CCCN4CCOCC4)c3nc12 | . | -26 | . | 26 | . | 108
CCCSc1ccc2nc(NC(=O)OC)[nH]c2c1 | 1.8 | 92* | 0.8 | -92 | 23 | 128
COc1ccc(/C=C/C(=O)OCC(=O)Nc2ccc(C)cc2)cc1S(=O)(=O)N1CCOCC1 | 1.1 | 17 | 1.1 | -17 | -10 | 92
C=CCOc1c(Br)cc(CNc2ccc(NC(=O)C(C)C)c(OC)c2)cc1OCC | 1.2 | 17 | 1 | -17 | -3 | 94
CC(=O)OCc1nc2sc(C)c(C)c2c(=O)[nH]1 | 1.1 | 59* | 1.1 | -59 | -9 | 97
Cc1cc(C(=O)CSc2nc3ccccc3o2)c(C)n1CC1CCCO1 (stereo not given) | 0.78 | -47 | 0.8 | 47 | 22 | 142*
O=C(CCSc1ccc(Cl)cc1)Nc1cccnc1 | 7.7* | -2 | 1 | 2 | 1 | 100
Cc1ccc(C(=O)Nc2cc(Cl)ccc2OC(=O)c2ccc(C)cc2)cc1 | 4.1* | -78 | 0.8 | 78 | 20 | 96
O=C(Nc1cccc(S(=O)(=O)N2CCCCC2)c1)c1ccc([N+](=O)[O-])o1 | 1.1 | 45* | 1 | -45 | -4 | 107
O=C(CNC1CCCCCC1)c1cccs1 | 1.1 | -18 | 1 | 18 | -4 | 100
O=C(/C=C/c1cccc(Oc2ccccc2)c1)N1CCOCC1 | 2.6 | -145 | 0.8 | 145* | 18 | 139*
CCOCCCNc1ccc(-c2ccccc2)nn1 | 2.5 | -71 | 0.8 | 71 | 20 | 140*
COc1ccc(/C=C/C(=O)OCC(=O)Nc2ccc(Cl)c(S(=O)(=O)N(C)C)c2)cc1OC | 0.92 | -8 | 1 | 8 | 5 | 97
C/C(N)=C(/C#N)C(=O)COC(=O)CCSc1ccccc1Cl | 1.2 | 81* | 1 | -81 | -2 | 95
COc1ccc(NCc2ccc([N+](=O)[O-])s2)c(OC)c1 | 1.2 | 23 | 1 | -23 | -1 | 104
O=C(NCCc1ccccc1)c1ccc2nccnc2c1 | 1.1 | -75 | 0.2 | 75 | 77* | 81
CC(C)Oc1ccccc1C1CC(=O)Nc2cc3c(cc21)OCCO3 (stereo not given) | 3.9* | 95* | 1.2 | -95 | -17 | 90
O=C(/C=C/c1cccc([N+](=O)[O-])c1)n1cnc2ccccc21 | 1.2 | 51* | 1 | -51 | -4 | 107
CN1CCN(c2ccc(NC(=O)c3sc4ccccc4c3Cl)cc2)CC1 | 2.7 | -182 | 0.6 | 182* | 37 | 115
CC(SCC(=O)NC(C)C1CC2CCC1C2)C(=O)O (stereo not given) | 1.3 | -28 | 1 | 27 | -1 | 98
Cc1ccc(O)c(CCc2ccc(O)cc2)n1 | 1 | -18 | 1 | 18 | 5 | 104
COc1ccc(CCNc2nnc(Sc3nnnn3-c3ccccc3)s2)cc1OC | 3.7* | 94* | 1.1 | -94 | -6 | 93
Cc1ccc(OC(=O)c2sc3ncn(C)c(=O)c3c2C)cc1 | 3.4* | -129 | 1 | 129 | 2 | 136*
O=C(Nc1cccc(O)c1)C(=O)Nc1ccccn1 | 2.9 | -155 | 0.2 | 155* | 84* | 120
COc1ccccc1NS(=O)(=O)c1cccc(NC(=O)Nc2ccccc2)c1 | 1.1 | 12 | 1.1 | -12 | -8 | 97
Cc1ccc(C(=O)N2CCN(c3cnn(C)c(=O)c3Cl)CC2)cc1 | 1.2 | -16 | 1.1 | 16 | -6 | 104
COc1ccc2nc3ccccc3nc2c1 | 2.1 | -45 | 0.8 | 45 | 20 | 144*
